Measurements of several laboratories.
Cell line: MCF7
Observed: cell growth or viability

Compound	test	setting	IC50 [µM]
C=CCn1c(-c2ccc(Cl)cc2)nc2ccc(C)cc21	MTT		22.2
COc1cc2c(Nc3ccc(NC(=O)c4ccccc4)cc3)ncnc2cc1OCCCN1CCOCC1	MTS	72 h	0.8
Cc1ccc2nc(-c3ccc(F)cc3)n(Cc3ccccc3)c2c1	MTT		43.1
Oc1ncnc2cc(Nc3nc(-c4ccc(C(F)(F)F)cc4)cs3)ccc12	MTT		2.86
CCN(CC)C/C=N/NC(=O)Nc1cc2c(Nc3ccc(F)c(Cl)c3)ncnc2cc1O[C@H]1CCOC1	MTT	72 h	2.34
O=C(NC(=S)N1CCCC1)c1ccc2ccccc2c1		48 h	3.62
Cc1ccc2nc(-c3ccc([N+](=O)[O-])cc3)n(Cc3ccccc3)c2c1	MTT		7.86
Oc1ccc(-c2csc(Nc3ccc4c(O)ncnc4c3)n2)cc1	MTT		7.43
COc1ccnc(-c2cc(OC)ccn2)c1	MTT	48 h	> 50
O=C(Nc1nnnn1C1CCCCC1)c1ccc2ccccc2c1		48 h	2.38
CC1(C)CC[C@]2(C(=O)O)CC[C@]3(C)C(=CC[C@@H]4[C@@]5(C)CC[C@H](O)C(C)(C)[C@@H]5CC[C@]43C)[C@@H]2C1	MTT	48 h	> 100
COc1cc2ncnc(Nc3ccc(F)c(Cl)c3)c2cc1NC(=O)N/N=C/c1cccn1CCN1CCCC1	MTT	72 h	2.45
C[C@H]1O[C@@H](n2cc(F)c(=O)[nH]c2=O)[C@H](O)[C@@H]1O	CCK-8	48 h	> 50
CC/C(=C(/c1ccc(OCCNC)cc1)c1ccc(B2OC(C)(C)C(C)(C)O2)cc1)c1ccccc1		5 days	0.708
CN(C)CCCn1cccc1/C=N/NC(=O)Nc1cc2c(Nc3ccc(F)c(Cl)c3)ncnc2cc1O[C@H]1CCOC1	MTT	72 h	6.17
CCOc1ccc(-c2nc3ccc(C)cc3[nH]2)cc1	MTT	48 h	> 100
CN(C)C/C=N/NC(=O)Nc1cc2c(Nc3ccc(F)c(Cl)c3)ncnc2cc1O[C@H]1CCOC1	MTT	72 h	5.72
Clc1ccnc2c1ccc1c(Cl)ccnc12	MTT	48 h	> 50
O=S(=O)(NN=Cc1cn(CCN2CCOCC2)c2ccccc12)c1cccc2ncccc12	MTT	48 h	79.1
FC(F)(F)c1cccc(Nc2ncnc3ccc(NCc4ccccc4)cc23)c1	MTT	24 h	6.83
Cc1ccc2nc(-c3cc(Br)ccc3O)[nH]c2c1	MTT	48 h	4.37
CCN(CC)CCCn1cccc1/C=N/NC(=O)Nc1cc2c(Nc3ccc(F)c(Cl)c3)ncnc2cc1OC	MTT	72 h	2.43
COc1cccc2c1C(=O)c1c(O)c3c(c(O)c1C2=O)C[C@@](O)(C(=O)CO)C[C@@H]3O[C@H]1C[C@H](N)[C@H](O)[C@H](C)O1	MTT		19.7
COc1cccc2c3c(c[n+](C)c12)sc1cccc(F)c13	MTT	72 h	3

Compound	test	setting	IC50 [µM]
COc1cc2ncnc(Nc3ccc(F)c(Cl)c3)c2cc1NC(=O)N/N=C/c1cccn1CCCN1CCCCC1	MTT	72 h	2.81
CC(C)Cc1ccc(-c2nn(-c3ccc(S(C)(=O)=O)cc3)cc2/C=N\N=C2/NC(=O)CS2)cc1	MTT	48 h	6.25
CN(C)CCn1cccc1/C=N/NC(=O)Nc1cc2c(Nc3ccc(F)c(Cl)c3)ncnc2cc1O[C@H]1CCOC1	MTT	72 h	4.82
CC(=O)CC(=O)[c-]1cccc1.[Fe+2].c1cc[cH-]c1	MTT	96 h	54
CNc1nc2ccccc2n2c(-c3cccc(OC)c3)cnc12	neutral red	96 h	0.217
CCNC(=S)NC(=O)c1ccc2ccccc2c1		48 h	6.26
CS(=O)(=O)c1ccc(-n2cc(/C=N/N=c3\[nH]c(-c4ccc([N+](=O)[O-])cc4)cs3)c(-c3ccc(Br)cc3)n2)cc1	MTT	48 h	35.7
O=Cc1ccc(CO)o1	WST-1	48 h	46.2
CC(=O)O[C@H]1C(=O)[C@@]2(C)[C@H]([C@H](OC(=O)c3ccccc3)[C@]3(O)C[C@H](OC(=O)[C@H](O)[C@@H](NC(=O)c4ccccc4)c4ccccc4)C(C)=C1C3(C)C)[C@]1(OC(C)=O)CO[C@@H]1C[C@@H]2O	MTT	48 h	0.006
O=C(NC(=S)NC1CCCCC1)c1ccc2ccccc2c1		48 h	5.22
Clc1ccc(-c2nc3ccccc3[nH]2)cc1	MTT	48 h	67.1
CC(C)C[C@H](NC(=O)[C@H](Cc1ccccc1)NC(=O)c1cnccn1)B(O)O	ATP luminescence		0.0088
CSc1ccc(-c2nc3ccccc3[nH]2)cc1	MTT	48 h	33.2
CC(C)NCC(O)COc1ccccc1-c1ccccc1OCC(O)CNC(C)C (stereo not drawn)	MTT	72 h	> 75
Nc1nc(Oc2ccccc2)nn1-c1ccc(C(=O)O)cc1	MTT		18.7
C1CCCC1.C1CCCC1.[Cl][W][Cl]	MTT		630
Oc1cccc(Nc2ccc3ncnc(Nc4cccc(C(F)(F)F)c4)c3c2)c1	MTT	24 h	20.5
COc1ccc(C(=O)O[C@@H]2CN3Cc4c(cc5c(c4OC)OCO5)[C@@]24C=C[C@H](OC)C[C@@H]34)cc1OC	WST-1		4.9
Cc1ccc2nc(-c3cccc(O)c3)[nH]c2c1	MTT	48 h	> 100
FC(F)(F)c1cccc(Nc2ncnc3ccc(-c4ccc(Cl)cc4)cc23)c1	MTT	24 h	12.3
COC(=O)c1ccc(-n2nc(SC)nc2N)cc1	MTT		23.4
O=S(=O)(NN=Cc1cn(CCN2CCOCC2)c2ccccc12)c1ccc(-c2ccccc2)cc1	MTT	48 h	17.3
Cc1cc(C)n(-c2nc(Nc3ccc(Cl)cc3)nc(-n3nc(C)cc3C)n2)n1	MTT	72 h	2.29
COc1ccc(O)c(/C=N/c2nc(Oc3ccccc3)nn2-c2ccc(C(=O)O)cc2)c1	MTT		27.5
